Results as given in ChEMBL document CHEMBL3580644, “Synthesis of piperlongumine analogues and discovery of nuclear factor erythroid 2-related factor 2 (Nrf2) activators as potential neuroprotective agents” (J Med Chem, 2015).
The source made the active and inactive calls. No cut-off for these calls is given here.

Key:
[1] = Cytotoxicity against human L02 cells assessed as reduction in cell viability at 20 uM to 100 uM incubated for 24 hrs by MTT assay; format: cell-based; conditions: l02, 24 h
PC-12 [2] = test: Cytoprotection activity against H2O2-induced cytotoxicity in rat PC12 cells assessed as cell viability at 20 uM pre-incubated for 24 hrs before H2O2 exposure for 12 hrs by MTT assay; format: functional, cell-based
PC-12 [3] = test: Cytoprotection activity against 6-OHDA-induced cytotoxicity in rat PC12 cells assessed as cell viability at 20 uM pre-incubated for 24 hrs before 6-OHDA exposure for 12 hrs by MTT assay; format: functional, cell-based
[4] = Cytoprotection activity against H2O2-induced cytotoxicity in rat PC12 cells assessed as increase in cell viability at 20 uM pre-incubated for 24 hrs before H2O2 exposure for 12 hrs by MTT assay; format: functional, PC-12
[5] = Cytoprotection activity against 6-OHDA-induced cytotoxicity in rat PC12 cells assessed as cell viability at 10 and 20 uM pre-incubated for 24 hrs before 6-OHDA exposure for 12 hrs by MTT assay; format: functional, PC-12
PC-12 [6] = test: Cytoprotection activity against 6-OHDA-induced cytotoxicity in rat PC12 cells assessed as cell viability at 10 and 20 uM pre-incubated for 24 hrs before 6-OHDA exposure for 12 hrs by LDH release assay; format: functional, cell-based
PC-12 [7] = test: Cytoprotection activity against H2O2-induced apoptosis in rat PC12 cells assessed as reduction in caspase-3 activation at 10 and 20 uM pre-incubated for 24 hrs before H2O2 exposure for 24 hrs by colorimetric assay; format: functional, cell-based
Summary of the method: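 Lysed in RIPA buffer (pH 7.5), protein by Bradford; caspase-3 measured colorimetrically with Ac-DEVD-pNA substrate, expressed as % of control; mean ± SD, three independent experiments.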

PC-12 [8] = test: Cytoprotection activity against H2O2-induced oxidative stress in rat PC12 cells assessed as reduction in ROS generation at 10 and 20 uM pre-incubated for 24 hrs before H2O2 exposure for 5 hrs by DCFH-DA dye based fluorescent microscopy; format: functional, cell-based
PC-12 [9] = test: Induction of antioxidant genes expression in rat PC12 cells assessed as increase in NQO1 mRNA level at 20 uM incubated for 6 hrs by qRT-PCR method; format: functional, cell-based
Summary of the method: (§1)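 PC12 cells, 1×10^6 per 60-mm dish, 1 day, then 20 μM compound for 0, 3, 6 and 12 h; total RNA isolated, quantified by 260/280 absorbance; mRNA by real-time RT-PCR normalized to GAPDH; mean ± SD of three independent experiments versus 0 h.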

PC-12 [10] = test: Induction of antioxidant genes expression in rat PC12 cells assessed as increase in GCLC mRNA level at 20 uM incubated for 6 hrs by qRT-PCR method; format: functional, cell-based; summary of the method: as §1
PC-12 [11] = test: Induction of antioxidant defense system in rat PC12 cells assessed as increase in GSH level incubated for 24 hrs; format: functional, cell-based
Summary of the method: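 Total glutathione: cells extracted in KPE buffer (0.1% Triton X-100, 0.6% sulfosalicylic acid, 5 mM EDTA, 0.1 M PBS pH 7.5), sonicated on ice, centrifuged 3000 g 4 min at 4 °C; supernatant assayed enzymatically. PC12 cells 1×10^6 in 60-mm dishes, compound 24 h; stress lines add 500 μM H2O2 or 200 μM 6-OHDA 12 h.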

PC-12 [12] = test: Induction of antioxidant defense system in rat PC12 cells assessed as increase in NQO1 activity level incubated for 24 hrs by DCPIP dye reduction based spectrophotometry; format: functional, cell-based
Summary of the method: (§2)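 NQO1: PC12 lysate in RIPA buffer, 5 μg protein into 20 mM Tris-HCl pH 7.4, 200 μM NADH, 40 μM DCPIP; A600 decrease read every 8 s for 2 min at room temperature ± 20 μM dicoumarol; dicoumarol-inhibitable rate used, expressed as % of DMSO control. Cells pretreated 24 h; stress lines then 500 μM H2O2 or 200 μM 6-OHDA 12 h.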

PC-12 [13] = test: Cytoprotection activity against H2O2-induced oxidative stress in rat PC12 cells assessed as TrxR1 activity at pre-incubated for 24 hrs before H2O2 exposure for 12 hrs by Escherichia coli Trx based assay; format: functional, cell-based
Summary of the method: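 Cellular TrxR activity: extract with 20 μg protein incubated 30 min at 37 °C in 100 mM Tris-HCl pH 7.4 containing 0.3 mM insulin, 660 μM NADPH, 3 mM EDTA, 4 μM E. coli Trx; stopped with 1 mM DTNB in 6 M guanidine-HCl pH 8.0; A412 minus Trx-free blank; % of DMSO control.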

PC-12 [14] = test: Cytoprotection activity against 6-OHDA-induced oxidative stress in rat PC12 cells assessed as NQO1 activity at pre-incubated for 24 hrs before 6-OHDA exposure for 12 hrs by DCPIP dye reduction based spectrophotometry; format: functional, cell-based; summary of the method: as §2
PC-12 [15] = test: Cytoprotection activity against 6-OHDA-induced oxidative stress in rat PC12 cells assessed as Trx activity at pre-incubated for 24 hrs before 6-OHDA exposure for 12 hrs by recombinant rat TrxR1 based assay; format: functional, cell-based
Summary of the method: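 Cellular Trx activity: extract with 20 μg protein incubated 30 min at 37 °C in 100 mM Tris-HCl pH 7.4 with 0.3 mM insulin, 660 μM NADPH, 3 mM EDTA, 60 nM recombinant rat TrxR1; stopped with 1 mM DTNB in 6 M guanidine-HCl pH 8.0; A412 minus TrxR-free blank; % of DMSO control.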

[16] = target: T1, Nuclear factor erythroid 2-related factor 2 (Rattus norvegicus) (UniProt O54968); test: Induction of Nrf2-mediated antioxidant genes expression in rat PC12 cells assessed as increase in HO1 protein expression at 10 and 20 uM incubated for 20 hrs by Western blotting method; format: cell-based; conditions: PC-12
T1 sequence (whole entry): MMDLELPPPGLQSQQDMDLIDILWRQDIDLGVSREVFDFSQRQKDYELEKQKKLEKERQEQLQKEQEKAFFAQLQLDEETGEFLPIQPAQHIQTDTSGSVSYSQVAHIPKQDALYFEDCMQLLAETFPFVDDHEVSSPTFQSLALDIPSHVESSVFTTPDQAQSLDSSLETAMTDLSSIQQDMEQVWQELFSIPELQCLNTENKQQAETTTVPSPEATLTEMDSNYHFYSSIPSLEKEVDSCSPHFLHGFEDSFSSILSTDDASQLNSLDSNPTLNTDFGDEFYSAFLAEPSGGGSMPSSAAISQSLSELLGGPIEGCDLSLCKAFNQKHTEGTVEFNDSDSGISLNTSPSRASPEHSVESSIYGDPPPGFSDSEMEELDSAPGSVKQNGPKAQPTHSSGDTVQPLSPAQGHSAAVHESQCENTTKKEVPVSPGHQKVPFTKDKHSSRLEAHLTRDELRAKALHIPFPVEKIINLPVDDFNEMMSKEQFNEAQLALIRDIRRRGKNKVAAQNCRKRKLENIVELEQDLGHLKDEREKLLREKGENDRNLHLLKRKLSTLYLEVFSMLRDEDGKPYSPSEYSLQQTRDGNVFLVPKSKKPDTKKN

[17] = target: T1, Nuclear factor erythroid 2-related factor 2 (Rattus norvegicus); test: Induction of Nrf2-mediated antioxidant genes expression in rat PC12 cells assessed as increase in TrxR1 protein expression at 10 and 20 uM incubated for 20 hrs by Western blotting method; format: cell-based; conditions: PC-12
PC-12 [18] = test: Cytoprotection activity against H2O2-induced cytotoxicity in rat PC12 cells assessed as cell viability at 10 and 20 uM pre-incubated for 24 hrs before H2O2 exposure for 12 hrs in presence of non-trageting shRNA by MTT assay; format: functional, cell-based

| Compound | Activity [1] | Activity (PC-12 [2]) | Activity (PC-12 [3]) | Activity [4] [%] | Activity [5] [%] | Activity (PC-12 [6]) | Activity (PC-12 [7]) | Activity (PC-12 [8]) | Activity (PC-12 [9]) | Activity (PC-12 [10]) | Activity (PC-12 [11]) | Activity (PC-12 [12]) | Activity (PC-12 [13]) | Activity (PC-12 [14]) | Activity (PC-12 [15]) | Activity [16] | Activity [17] | Activity (PC-12 [18]) |
| --- | --- | --- | --- | --- | --- | --- | --- | --- | --- | --- | --- | --- | --- | --- | --- | --- | --- | --- |
| COc1cc(/C=C/C(=O)N2CCCCC2=O)cc(OC)c1OC | Non-toxic | Active | Active | 75 | 75 | Active | Dose-dependent effect | Dose-dependent effect | Active | Active | Active | Active | Active | Active | Active | Active | Active | Active |
| COc1ccc(/C=C/C(=O)N2CCCC2=O)cc1 | Non-toxic | Active | Active | 80 | 75 | Active | Dose-dependent effect | Dose-dependent effect | Active | Active | Active | Active | Active | Active | Active | Active | Active | Active |
